Laboratory results: ChEMBL document CHEMBL1140168, “Phthalides from Pittosporum illicioides var. illicioides with inhibitory activity on superoxide generation and elastase release by neutrophils” (J Nat Prod, 2008)

Columns and labels:
[1] = Antiinflammatory activity in human neutrophils assessed as inhibition of fMLP/cytochalasin B-induced superoxide radical anion generation; format: functional, cell-based; details: Neutrophil
In short: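 Neutrophils from healthy adult donors were isolated by dextran sedimentation, Ficoll Hypaque centrifugation and hypotonic RBC lysis, then kept in Ca2+-free HBSS pH 7.4 at 4 °C. Cells with 0.5 mg/mL ferricytochrome c and 1 mM Ca2+ were equilibrated 2 min at 37 °C and given compound for 5 min. CB 1 µg/mL was added 3 min before 100 nM fMLP (10 min). SOD-inhibitable A550 was read continuously.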

[2] = Antiinflammatory activity in human neutrophils assessed as inhibition of fMLP/Cytochalasin B-induced elastase release; format: functional, cell-based; details: Neutrophil
In short: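 Elastase release (azurophilic degranulation) was measured in donor neutrophils (6 × 10^5/mL) with MeO-Suc-Ala-Ala-Pro-Val-p-nitroanilide substrate at 100 µM. Cells were equilibrated 2 min at 37 °C, then pretreated with compound for 5 min. Stimulation was with fMLP 100 nM plus cytochalasin B 0.5 µg/mL, and A405 was monitored continuously. IC50 came from concentration-dependent inhibition.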

| SMILES | IC50 [1] | IC50 [2] |
| --- | --- | --- |
| COc1cc([C@@H]2OC[C@@H]3[C@H]2CO[C@H]3c2cc(OC)c(O)c(OC)c2)cc(OC)c1O | 40.2 µM | > 50 µM |
| CC[C@@H]1OC(=O)c2c1cc(OC)c(OC)c2O | 13.7 µM | > 50 µM |
| CC[C@@H]1OC(=O)c2c1cc(OC)c(OC)c2OC | 17.6 µM | > 50 µM |
| C/C=C1\OC(=O)c2c1ccc(OC)c2O | 45.3 µM | 38.6 µM |
| CC[C@H]1OC(=O)c2c1ccc(OC)c2O | 21.2 µM | > 50 µM |
| CC[C@@H]1OC(=O)c2c1ccc(OC)c2O | 29.8 µM | > 50 µM |
| C/C=C1\OC(=O)c2c1ccc(OC)c2OC | > 50 µM | 33.9 µM |
| c1ccc2c(c1)[I+]c1ccccc1-2 [DIPHENYLENEIODONIUM] | 1.7 µM | – |
| COc1cc2ccc(=O)oc2c(OC)c1OC [FRAXIDIN METHYL ETHER] | 48.6 µM | > 50 µM |
| O=S(=O)(F)Cc1ccccc1 [PHENYLMETHYLSULFONYLFLUORIDE] | – | 202 µM |
| COc1cc2ccc(=O)oc2cc1OC [SCOPARONE] | 41.4 µM | > 50 µM |
